The IC50 is the concentration needed to halve the response being measured. By solubility is commonly meant the dissolved amount per volume that the medium holds. The low end stands for little dissolved substance, the high end for much dissolved substance.

Data set [1] in a line: Antiinflammatory activity in human SAEC assessed as inhibition of Poly(I:C) induced CIG5 expression by measuring residual activity rate at 10 uM pretreated for 24 hrs followed by Poly(I:C) addition for 4 hrs by qRT-PCR analysis. The class given is functional. Particulars: time 28 hrs. The gist of the method: (§1)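 hSAECs pretreated with compound at 10 μM final for 24 h, then poly(I:C) 10 μg/mL for 4 h. CIG5 or IL-6 mRNA measured by qRT-PCR (ΔΔCt, normalized to PPIA). Residual activity given as % of poly(I:C)-alone control, mean ± SD of three independent measurements.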
Background: Quantitative PCR measures a nucleic acid by following its amplification.

The nature of data set [2]: Antiinflammatory activity in human SAEC assessed as inhibition of Poly(I:C) induced IL-6 expression pretreated for 24 hrs followed by Poly(I:C) addition for 4 hrs by qRT-PCR analysis. The data set is classed as functional, cell-based. The method in brief:
(§2)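 Poly(I:C) 10 μg/mL then added for 4 h. CIG5 or IL-6 mRNA measured by qRT-PCR (ΔΔCt, PPIA normalized). IC50 from a four-parameter fit, mean ± SD of three independent runs.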

Data set [3] is described as follows: Antiinflammatory activity in human SAEC assessed as inhibition of Poly(I:C) induced CIG5 expression pretreated for 24 hrs followed by Poly(I:C) addition for 4 hrs by qRT-PCR analysis. The data set is classed as functional, cell-based. The method in brief:
as §2

The nature of data set [4]: Antiinflammatory activity in human SAEC assessed as inhibition of Poly(I:C) induced IL-6 expression by measuring residual activity rate at 10 uM pretreated for 24 hrs followed by Poly(I:C) addition for 4 hrs by qRT-PCR analysis. The data set is classed as functional. To be noted: time 28 hrs. The gist of the method:
as §1

Data set [5] has as its target T1, Bromodomain testis-specific protein (Homo sapiens, UniProt Q58F21). Briefly: Binding affinity BRDT BD1 (unknown origin) incubated for 1 hr by TR-FRET assay. A general note: TR-FRET usually uses a lanthanide donor and a delayed reading to cut background.
The target in the next data set is CREB-binding protein (Homo sapiens, UniProt Q92793). The data set is described as follows: Binding affinity CBP (unknown origin) incubated for 1 hr by TR-FRET assay.
For data set [6], the target named is T1, Bromodomain testis-specific protein. Briefly: Binding affinity BRDT BD2 (unknown origin) incubated for 1 hr by TR-FRET assay.
The subject of another data set is Mus musculus. Briefly: Antiinflammatory activity in C57BL/6 mouse model of poly(I:C)-induced acute airway inflammation assessed as decrease in H3K122Ac accumulation in lung tissue at 10 mg/kg, po administered 1 day prior to poly(I:C) stimulation by immunofluorescence analysis. The class given is functional, organism-based. The method in brief: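 Same mouse model: 10 mg/kg po one day before, plus a second dose with intranasal poly(I:C) (300 μg). Lungs collected one day later. H3K122Ac detected by immunofluorescence on paraffin lung sections and quantified as fold change in total fluorescence intensity.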

The subject of the next data set is SAEC. Briefly: Antiinflammatory activity in human SAEC assessed as decrease in H3K122Ac accumulation by immunofluorescence analysis. The class given is functional, cell-based. The method in brief:
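Immortalized human small airway epithelial cells stimulated with poly(I:C) at 10 μg/mL. H3K122Ac detected by immunofluorescence and quantified as fold change in total fluorescence intensity.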

A short description of data set [7]: Aqueous solubility of the compound after 24 hrs by HPLC analysis. To be noted: buffer. The data set is classed as physicochemical. The method in brief:
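Compound suspended in water and shaken 24 h at 25 °C, then centrifuged and filtered. Supernatant analyzed by C18 reverse-phase HPLC with one-point calibration against solutions of known concentration.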

Data set [8] concerns the target T2, Bromodomain-containing protein 4 (Homo sapiens, UniProt O60885). The data set is described as follows: Binding affinity human BRD4 BD2 incubated for 1 hr by TR-FRET assay.
Data set [9] deals with T3, Bromodomain-containing protein 2 (Homo sapiens, UniProt P25440). Briefly: Binding affinity BRD2 BD1 (unknown origin) incubated for 1 hr by TR-FRET assay. The method in brief:
(§3)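 Commercial TR-FRET kit with recombinant BRD2 bromodomain. Inhibitor at 0.01 nM–100 μM, 1 h at room temperature. Excitation 340 nm; 670/620 nm emission ratio read with 100 μs delay. IC50 from a four-parameter fit, mean of three runs.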

The target of data set [10] is T2, Bromodomain-containing protein 4. Briefly: Binding affinity recombinant human BRD4 BD1 (42 to 168 residues) expressed in Escherichia coli BL21(DE3) incubated for 1 hr by TR-FRET assay.
For data set [11], the target named is T3, Bromodomain-containing protein 2. Briefly: Binding affinity BRD2 BD2 (unknown origin) incubated for 1 hr by TR-FRET assay. The gist of the method:
as §3

Values after ≈ are worked out from the molar mass of the structure shown. Active and inactive are the calls of the source. The rule behind the calls is not given here. Bounds are passed on as bounds.

T3 sequence (P25440 whole entry): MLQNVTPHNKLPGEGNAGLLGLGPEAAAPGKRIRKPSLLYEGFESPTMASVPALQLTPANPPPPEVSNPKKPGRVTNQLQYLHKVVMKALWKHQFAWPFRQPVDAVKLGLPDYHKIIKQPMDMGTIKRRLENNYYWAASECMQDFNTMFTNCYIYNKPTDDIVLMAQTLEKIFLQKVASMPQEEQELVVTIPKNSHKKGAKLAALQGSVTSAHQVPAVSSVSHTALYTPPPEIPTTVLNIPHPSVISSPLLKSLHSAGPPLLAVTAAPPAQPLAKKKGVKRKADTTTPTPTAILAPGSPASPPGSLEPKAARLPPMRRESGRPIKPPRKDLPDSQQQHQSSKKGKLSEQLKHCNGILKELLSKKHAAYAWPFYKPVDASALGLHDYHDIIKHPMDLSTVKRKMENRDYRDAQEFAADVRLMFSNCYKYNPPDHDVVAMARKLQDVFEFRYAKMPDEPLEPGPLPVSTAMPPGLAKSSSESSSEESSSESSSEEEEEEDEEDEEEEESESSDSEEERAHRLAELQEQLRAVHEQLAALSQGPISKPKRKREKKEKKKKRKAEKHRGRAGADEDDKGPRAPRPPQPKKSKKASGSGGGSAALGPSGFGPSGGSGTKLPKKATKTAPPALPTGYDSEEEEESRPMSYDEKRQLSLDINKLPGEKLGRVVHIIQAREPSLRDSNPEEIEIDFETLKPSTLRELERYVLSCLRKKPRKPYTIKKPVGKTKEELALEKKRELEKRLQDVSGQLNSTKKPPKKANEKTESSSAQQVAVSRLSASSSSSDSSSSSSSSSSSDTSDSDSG
Sequence of CREB-binding protein (Q92793 whole entry): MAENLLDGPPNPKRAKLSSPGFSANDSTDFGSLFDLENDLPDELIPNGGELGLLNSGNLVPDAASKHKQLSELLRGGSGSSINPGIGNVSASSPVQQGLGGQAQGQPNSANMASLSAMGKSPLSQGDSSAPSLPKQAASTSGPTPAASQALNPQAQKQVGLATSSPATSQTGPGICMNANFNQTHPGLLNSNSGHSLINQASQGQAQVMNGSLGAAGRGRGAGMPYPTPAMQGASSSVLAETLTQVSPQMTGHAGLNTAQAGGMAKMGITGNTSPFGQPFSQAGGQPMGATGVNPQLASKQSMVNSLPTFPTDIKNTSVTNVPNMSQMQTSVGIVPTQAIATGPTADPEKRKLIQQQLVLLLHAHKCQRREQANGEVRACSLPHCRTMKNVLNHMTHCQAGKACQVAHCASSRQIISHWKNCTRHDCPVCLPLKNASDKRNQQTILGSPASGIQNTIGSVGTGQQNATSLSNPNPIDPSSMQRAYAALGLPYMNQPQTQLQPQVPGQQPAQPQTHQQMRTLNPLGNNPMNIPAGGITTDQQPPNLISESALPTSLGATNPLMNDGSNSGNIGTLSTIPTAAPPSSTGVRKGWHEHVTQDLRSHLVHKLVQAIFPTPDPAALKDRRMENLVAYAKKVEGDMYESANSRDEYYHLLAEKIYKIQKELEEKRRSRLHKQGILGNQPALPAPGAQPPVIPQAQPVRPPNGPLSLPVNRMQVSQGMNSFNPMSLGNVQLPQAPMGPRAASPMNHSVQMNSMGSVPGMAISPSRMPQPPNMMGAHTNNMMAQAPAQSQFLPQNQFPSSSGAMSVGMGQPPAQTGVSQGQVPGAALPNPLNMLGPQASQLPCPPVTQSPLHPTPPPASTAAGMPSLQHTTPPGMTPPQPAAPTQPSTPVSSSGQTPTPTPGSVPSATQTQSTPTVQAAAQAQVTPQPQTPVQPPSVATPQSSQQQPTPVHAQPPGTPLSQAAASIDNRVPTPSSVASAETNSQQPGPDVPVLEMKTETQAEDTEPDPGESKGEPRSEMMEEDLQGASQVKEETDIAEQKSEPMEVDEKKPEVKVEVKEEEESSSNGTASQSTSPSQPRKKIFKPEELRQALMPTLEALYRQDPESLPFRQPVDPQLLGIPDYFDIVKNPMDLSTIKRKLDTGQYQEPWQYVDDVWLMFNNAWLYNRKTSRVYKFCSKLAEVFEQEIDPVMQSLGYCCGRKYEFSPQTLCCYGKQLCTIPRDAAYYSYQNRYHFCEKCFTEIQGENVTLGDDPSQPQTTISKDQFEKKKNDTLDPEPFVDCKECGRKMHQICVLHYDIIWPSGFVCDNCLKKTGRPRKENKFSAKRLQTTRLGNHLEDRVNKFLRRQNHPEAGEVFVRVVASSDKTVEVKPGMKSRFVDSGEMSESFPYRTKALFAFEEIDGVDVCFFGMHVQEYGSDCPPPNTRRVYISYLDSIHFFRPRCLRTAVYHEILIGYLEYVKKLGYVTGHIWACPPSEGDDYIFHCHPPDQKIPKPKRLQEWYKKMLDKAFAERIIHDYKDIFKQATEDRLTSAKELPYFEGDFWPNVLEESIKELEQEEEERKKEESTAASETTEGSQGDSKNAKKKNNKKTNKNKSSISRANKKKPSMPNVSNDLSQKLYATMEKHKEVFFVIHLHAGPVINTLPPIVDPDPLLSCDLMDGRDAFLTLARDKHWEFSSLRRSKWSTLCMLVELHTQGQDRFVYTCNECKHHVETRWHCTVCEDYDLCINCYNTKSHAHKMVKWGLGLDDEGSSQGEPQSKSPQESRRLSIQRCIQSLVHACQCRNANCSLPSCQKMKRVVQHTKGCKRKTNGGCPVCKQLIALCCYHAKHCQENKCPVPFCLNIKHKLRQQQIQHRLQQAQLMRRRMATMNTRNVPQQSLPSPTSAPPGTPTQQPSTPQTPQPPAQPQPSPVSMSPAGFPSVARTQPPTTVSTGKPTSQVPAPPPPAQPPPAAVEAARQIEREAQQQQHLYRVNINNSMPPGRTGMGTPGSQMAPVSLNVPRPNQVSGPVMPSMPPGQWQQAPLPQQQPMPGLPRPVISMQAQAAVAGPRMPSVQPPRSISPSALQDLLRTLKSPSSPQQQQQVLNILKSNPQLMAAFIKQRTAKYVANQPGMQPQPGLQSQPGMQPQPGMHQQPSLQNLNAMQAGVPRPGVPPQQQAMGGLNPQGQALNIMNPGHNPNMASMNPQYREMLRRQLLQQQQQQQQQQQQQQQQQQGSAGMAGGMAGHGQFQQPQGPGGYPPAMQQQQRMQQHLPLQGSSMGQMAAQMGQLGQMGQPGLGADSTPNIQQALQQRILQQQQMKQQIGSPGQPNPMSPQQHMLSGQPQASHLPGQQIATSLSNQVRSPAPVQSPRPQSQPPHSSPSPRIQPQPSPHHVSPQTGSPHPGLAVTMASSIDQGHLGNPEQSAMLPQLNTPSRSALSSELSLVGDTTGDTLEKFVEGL

With `O=C(Nc1ccc(C(F)(F)F)cc1)Nc1ccc(S(=O)(=O)N2CCC[C@H]2C(=O)Nc2ccccc2)cc1`, the Activity amounted to 0.62% in data set [1] and 13.7% in data set [4]. In addition, the IC50 was found to be 1880 nM in [2] and 2060 nM in data set [3].
Consider `COC(=O)[C@@H]1CCCN1S(=O)(=O)c1ccc(NC(=O)Nc2ccc(OC(F)(F)F)cc2)cc1`, for which the Activity stood at 20.5% in data set [1] and 14.3% in data set [4].
With `COC(=O)[C@@H]1CCCN1S(=O)(=O)c1ccc(NC(=O)Nc2ccc(O)cc2)cc1`, the results for the Activity in data set [1] and in data set [4] were 326% and 45.2%, respectively.
For the compound `O=C(Nc1ccc(C(F)(F)F)cc1)Nc1ccc(S(=O)(=O)N2CCC(N3CCCC3)CC2)cc1`, the Activity in data set [1] was determined as 10%; in [4], 0.31%.
On the same counts, the results for `COC(=O)[C@@H]1CCCN1S(=O)(=O)c1ccc(NC(=O)c2ccc(C(F)(F)F)cc2)cc1` are 105% and 71%.
For `O=C1CCc2cc(NC(=O)Nc3ccc(C(F)(F)F)cc3)ccc2N1`, the figures for the Activity in [1] and in data set [4] were 3.34% and 106%, respectively.
For `COC(=O)[C@@H]1CCCN1S(=O)(=O)c1ccc(NC(=O)NCc2ccc(C(F)(F)F)cc2)cc1`, the results for the Activity in [1] and in data set [4] were 150% and 40.4%, respectively.
With `Cc1ccc(S(=O)(=O)OC[C@@H]2CCCN2S(=O)(=O)c2ccc(NC(=O)Nc3ccc(C(F)(F)F)cc3)cc2)cc1`, the Activity in data set [1] was 0.63%; in [4], 6.98%. The figures for the IC50 in data set [2] and in [3] were 4310 nM and 10800 nM, respectively.
For the compound `O=C(Nc1ccc(C(F)(F)F)cc1)Nc1ccc(S(=O)(=O)N2CCCC2)cc1`, the Activity in data set [1] was determined as 24.3%; in data set [4], 102%.
`COc1cc(OC)c2c(=O)[nH]c(-c3cc(C)c(OCCO)c(C)c3)nc2c1` [APABETALONE]: the figures for the 50% inhibitory concentration (IC50) (in data set [5]; at CREB-binding protein; in data set [6]) were 5030 nM, greater than 10000 nM and 696 nM, respectively.
As to `COC(=O)[C@@H]1CCCN1S(=O)(=O)c1ccc(NC(=O)Nc2ccc(C(F)(F)F)cc2)cc1OC`, the Activity in data set [1] is 59.5%; in data set [4], 22.5%.
As for `O=C(Nc1ccc(C(F)(F)F)cc1)Nc1ccc(S(=O)(=O)N2CCC[C@H]2C(=O)O)cc1`, the Activity came to 214% in data set [1] and 25.3% in data set [4].
On to `COC(=O)[C@@H]1CCCN1S(=O)(=O)c1cccc(NC(=O)Nc2ccc(C(F)(F)F)cc2)c1`, for which the results for the Activity in [1] and in data set [4] were 163% and 19.9%, respectively.
Take `COC(=O)[C@@H]1CCCN1C(=O)c1ccc(NC(=O)Nc2ccc(C(F)(F)F)cc2)cc1`: the Activity in data set [1] amounted to 5.79%; in [4], 16.5%.
Consider `O=C(Nc1ccc(C(F)(F)F)cc1)Nc1ccc(S(=O)(=O)N2CCC[C@H]2C(=O)Nc2ccccn2)cc1`, for which the figures for the Activity in [1] and in data set [4] were 1.12% and 32.8%, respectively.
Regarding `COC(=O)[C@H]1CCCN1S(=O)(=O)c1ccc(NC(=O)Nc2ccc(C(F)(F)F)cc2)cc1`, the Activity in data set [1] was 2.21%; in data set [4], 0.47%.
On the same counts, the results for `CCOC(=O)[C@H]1CCCN1S(=O)(=O)c1ccc(NC(=O)Nc2ccc(C(F)(F)F)cc2)cc1` are 4.74% and 0.57%.
As for `CC(=O)N1CCN(S(=O)(=O)c2ccc(NC(=O)Nc3ccc(C(F)(F)F)cc3)cc2)CC1`, the Activity was determined as 20% in data set [1] and 15.2% in data set [4].
As to `Cc1sc2c(c1C)C(c1ccc(Cl)cc1)=N[C@@H](CC(=O)OC(C)(C)C)c1nnc(C)n1-2`, the outcome in the data set on Mus musculus and in the data set on SAEC was Active. For the same compound, the Activity in data set [1] was 2.6%; in data set [4], 8.1%. The IC50 in [3] was found to be 970 nM.
In the case of `NC(=O)[C@@H]1CCCN1S(=O)(=O)c1ccc(NC(=O)Nc2ccc(C(F)(F)F)cc2)cc1`, the figures for the Activity in data set [1] and in [4] were 22.6% and 12.7%, respectively.
On the same counts, the results for `COC(=O)[C@@H]1CCCN1S(=O)(=O)c1ccc(NC(=O)Nc2ccc(C(F)(F)F)c(Cl)c2)cc1` are 74.7% and 37.9%.
Regarding `COC(=O)[C@@H]1CCCN1S(=O)(=O)c1ccc(N(C(=O)Nc2ccc(C(F)(F)F)cc2)C(C)C)cc1`, the Activity in data set [1] is given as 461%; in data set [4], 62.8%.
For `COC(=O)[C@@H]1CCCN1S(=O)(=O)c1ccc(NC(=O)Nc2ccc(OC)cc2)cc1`, in that order: 73.3% and 418%.
On to `COC(=O)[C@@H]1CCCN1S(=O)(=O)c1ccc(NC(=O)Nc2ccc(C(F)(F)F)cc2)c(F)c1`, for which the Activity in data set [1] amounted to 137%; in data set [4], 51.9%.
On the same counts, the results for `O=C(Nc1ccc(N2CCS(=O)(=O)CC2)cc1)Nc1ccc(C(F)(F)F)cc1` are 6.14% and 73.6%.
For `O=C(Nc1ccc(C(F)(F)F)cc1)Nc1ccc(S(=O)(=O)NC2CCCC2)cc1`, the figures for the Activity in data set [1] and in data set [4] were 28% and 190%, respectively.
As for `COC(=O)[C@@H]1CCCN1S(=O)(=O)c1ccccc1NC(=O)Nc1ccc(C(F)(F)F)cc1`, the Activity worked out at 12.6% in data set [1] and 2.63% in data set [4].
For `Cc1cc(/N=N/c2ccc(S(=O)(=O)NC3CCCC3)cc2)c(N)cc1O`, the Activity in data set [1] is listed as 15.6%; in [4] it was 0.91%. In data set [7], the solubility came out at 12.8 µg/mL (≈ 34.2 µM).
On to `COC(=O)c1ccc(NC(=O)[C@@H]2CCCN2S(=O)(=O)c2ccc(NC(=O)Nc3ccc(C(F)(F)F)cc3)cc2)cc1`, for which the values for the Activity in [1] and in data set [4] were 4.58% and 23.7%, respectively.
As to `COC(=O)[C@@H]1CCCN1S(=O)(=O)c1ccc(NC(=O)Nc2ccc(C(F)(F)F)cc2)cc1`, the Activity was determined as 2.19% in data set [1] and 3.42% in data set [4]. For the same compound, the IC50 in [2] stood at 1830 nM; in [3], 1350 nM.
On to `CN1CCN(C(=O)[C@@H]2CCCN2S(=O)(=O)c2ccc(NC(=O)Nc3ccc(C(F)(F)F)cc3)cc2)CC1`, for which the Activity stood at 5.47% in data set [1] and 6.63% in data set [4].
For the compound `COC(=O)[C@@H]1CCCN1S(=O)(=O)c1ccc(NC(=O)Nc2ccc(F)cc2)cc1`, the figures for the Activity in data set [1] and in data set [4] were 28.8% and 149%, respectively.
As to `COC(=O)[C@@H]1CCCN1S(=O)(=O)c1ccc(NC(=O)Nc2ccccc2)cc1`, the Activity in data set [1] is 75.3%; in [4] it was 237%.
In the case of `O=C(Nc1ccc(C(F)(F)F)cc1)Nc1ccc(S(=O)(=O)N2CCC[C@H]2CO)cc1`, the IC50 in [8] turned out to be 746 nM; in data set [2], 2290 nM; in data set [9], 1250 nM; in [3], 860 nM; in [10], 138 nM; in [11] it was 1210 nM. The Activity in [1] amounted to 0.39%; in data set [4], 1.71%.
In the case of `COC(=O)[C@@H]1CCCN1S(=O)(=O)c1ccc(NC(=O)Nc2cccc(C(F)(F)F)c2)cc1`, the Activity in data set [1] is recorded as 4%; in [4] it was 66.7%.
`COC(=O)[C@@H]1CCCN1S(=O)(=O)c1ccc(N/N=C(\C#N)C(=O)c2ccc(OC(F)(F)F)cc2)cc1`: the Activity in data set [1] is reported as 1.02%; in data set [4], 17.5%.
With `COC(=O)[C@@H]1CCCN1S(=O)(=O)c1ccc(NC(=O)Nc2ccc(C(F)(F)F)c(C)c2)cc1`, the values for the Activity in data set [1] and in [4] were 64.7% and 42.5%, respectively.
